# Measured values published in ChEMBL document CHEMBL1127016, “Inhibitors of the protease from human immunodeficiency virus: synthesis, enzyme inhibition, and antiviral activity of a series of compounds containing the dihydroxyethylene transition-state isostere” (J Med Chem, 1993).
# Experiments:
# [1] = target: Human immunodeficiency virus type 1 protease (Human immunodeficiency virus 1, UniProt Q72874); test: Inhibition of HIV-1 protease in vitro.
# How it was run: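 Recombinant HIV-1 protease refolded from E. coli inclusion bodies; substrate peptide H-Val-Ser-Gln-Asn-Tyr-Pro-Ile-Val-OH at 2.5 mM. 30 °C, 100 mM sodium acetate pH 5.5 (MOPS for pH 7), 10% glycerol, 5% ethylene glycol, 0.1% NP-40. Inhibitor added before enzyme, five to seven concentrations; stopped at 30 min with TFA, HPLC; Ki from Dixon plots.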
# Vaccinia virus [2] = test: Anti viral activity against vaccinia virus in CV-1 (monkey kidney) cells at 1 uM.; assay type: functional; conditions: Orthopoxvirus vaccinia, CV-1, in Primates
# Vaccinia virus [3] = test: Anti viral activity against vaccinia virus in CV-1 (monkey kidney) cells.; assay type: functional, Orthopoxvirus vaccinia; parameters: concentration or dose not given beside the values
Structure (SMILES),Ki [1] [µM],inhibition at 1 µM (Vaccinia virus [2]) [%],Inhibition (Vaccinia virus [3]) [%]
CC(C)[C@@H](C(=O)N[C@H]1c2ccccc2CC1O)[C@@H](O)[C@H](O)[C@H](CC1CCCCC1)NC(=O)c1ccccc1 (stereo not given in full),0.016,,
CCC(C)[C@H](NC(=O)[C@H](C(C)C)[C@@H](O)[C@H](O)C(CC1CCCCC1)NC(=O)c1ccccc1OCSc1ccccc1)C(=O)NCc1nc2ccccc2[nH]1 (stereo not given in full),0.005,86,
CC(C)[C@@H](C(=O)N[C@H]1c2ccccc2CC1O)[C@@H](O)[C@H](O)[C@H](CC1CCCCC1)NC(=O)c1ncccc1OCCOc1ccccc1 (stereo not given in full),> 0.2,,
CCC(C)[C@H](NC(=O)[C@H](C(C)C)[C@@H](O)[C@H](O)[C@H](CC1CCCCC1)NC(=O)c1ncccc1OCCOCCOC)C(=O)NCc1nc2ccccc2[nH]1 (stereo not given in full),0.1,,0
CCC(C)[C@H](NC(=O)[C@H](C(C)C)[C@@H](O)[C@H](O)C(CC1CCCCC1)NC(=O)c1ccccc1OCCOCCOCCOC)C(=O)NCc1nc2ccccc2[nH]1 (stereo not given in full),0.01,65,
CC(C)[C@@H](C(=O)N[C@H]1c2ccccc2CC1O)[C@@H](O)[C@H](O)C(CC1CCCCC1)NC(=O)c1ncccc1OCSc1ccccc1 (stereo not given in full),0.6,0,
CCC(C)[C@H](NC(=O)[C@H](C(C)C)[C@@H](O)[C@H](O)[C@H](CC1CCCCC1)NC(=O)c1ccccc1OCCOc1ccccc1)C(=O)NCc1nc2ccccc2[nH]1 (stereo not given in full),0.008,,86
CC(C)[C@@H](C(=O)N[C@H]1c2ccccc2CC1O)[C@@H](O)[C@H](O)[C@H](CC1CCCCC1)NC(=O)CCOCCOc1ccccc1 (stereo not given in full),> 0.2,,
COCCOCCOCCOc1cccnc1C(=O)NC(CC1CCCCC1)[C@@H](O)[C@H](O)[C@H](C(=O)N[C@H]1c2ccccc2CC1O)C(C)C (stereo not given in full),> 0.2,,
CCC(C)[C@H](NC(=O)[C@H](C(C)C)[C@@H](O)[C@H](O)C(CC1CCCCC1)NC(=O)c1ncccc1OCCOCCOCCOC)C(=O)NCc1nc2ccccc2[nH]1 (stereo not given in full),0.1,0,
COCCOCCOCCOc1ccccc1C(=O)NC(CC1CCCCC1)[C@@H](O)[C@H](O)[C@H](C(=O)N[C@H]1c2ccccc2CC1O)C(C)C (stereo not given in full),> 0.2,,
CC[C@H](C)[C@H](NC(=O)[C@H](C(C)C)[C@@H](O)[C@H](O)[C@H](CC1CCCCC1)NC(=O)c1ccccc1)C(=O)NCc1nc2ccccc2[nH]1,0.036,,
CC[C@H](C)[C@H](NC(=O)[C@H](C(C)C)[C@@H](O)[C@H](O)[C@H](CC1CCCCC1)NC(=O)C1CCCCC1)C(=O)NCc1ccccn1,0.022,,
COCCOCCOc1cccnc1C(=O)N[C@@H](CC1CCCCC1)[C@@H](O)[C@H](O)[C@H](C(=O)N[C@H]1c2ccccc2CC1O)C(C)C (stereo not given in full),> 0.2,,
COCCOCCOc1ccccc1C(=O)N[C@@H](CC1CCCCC1)[C@@H](O)[C@H](O)[C@H](C(=O)N[C@H]1c2ccccc2CC1O)C(C)C (stereo not given in full),0.2,,
CCC(C)[C@H](NC(=O)[C@H](C(C)C)[C@@H](O)[C@H](O)[C@H](CC1CCCCC1)NC(=O)CCOCCOc1ccccc1)C(=O)NCc1nc2ccccc2[nH]1 (stereo not given in full),0.004,,65
CC(C)[C@@H](C(=O)N[C@H]1c2ccccc2CC1O)[C@@H](O)[C@H](O)C(CC1CCCCC1)NC(=O)c1ccccc1OCSc1ccccc1 (stereo not given in full),0.2,0,
CCC(C)[C@H](NC(=O)[C@H](C(C)C)[C@@H](O)[C@H](O)C(CC1CCCCC1)NC(=O)c1ncccc1OCSc1ccccc1)C(=O)NCc1nc2ccccc2[nH]1 (stereo not given in full),0.14,0,
CC(C)[C@@H](C(=O)N[C@H]1c2ccccc2CC1O)[C@@H](O)[C@H](O)[C@H](CC1CCCCC1)NC(=O)c1ccccc1OCCOc1ccccc1 (stereo not given in full),> 0.2,,
CCC(C)[C@H](NC(=O)[C@H](C(C)C)[C@@H](O)[C@H](O)[C@H](CC1CCCCC1)NC(=O)c1ncccc1OCCOc1ccccc1)C(=O)NCc1nc2ccccc2[nH]1 (stereo not given in full),> 0.2,,0
CCC(C)[C@H](NC(=O)[C@H](C(C)C)[C@@H](O)[C@H](O)C(CC1CCCCC1)NC(=O)C(Cc1c[nH]cn1)NC(=O)COc1cccc2ccccc12)C(=O)NCc1ccccn1 (stereo not given in full),< 0.001,,
CCC(C)[C@H](NC(=O)[C@H](C(C)C)[C@@H](O)[C@H](O)[C@H](CC1CCCCC1)NC(=O)c1ccc(C)cc1OCCOc1ccccc1)C(=O)NCc1nc2ccccc2[nH]1 (stereo not given in full),0.048,,48
CCC(C)[C@H](NC(=O)[C@H](C(C)C)[C@@H](O)[C@H](O)[C@H](CC1CCCCC1)NC(=O)c1ccccc1OCCOCCOC)C(=O)NCc1nc2ccccc2[nH]1 (stereo not given in full),0.005,,56
